Experimental data: PMC3065024 (Nuclear medicine and biology, 2011)

Assays:
[1] = system: 9L tumor; assay: Small animal imaging with a microPET in 9L tumor bearing rats; format: in vivo, F344 rats; details: after intravenous injection, dynamic PET scan
In short: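 Rats bearing 9L xenografts were anaesthetised with 1–2% isoflurane and given 30–37 MBq (0.8–1 mCi) of radiotracer via the lateral tail vein. Dynamic small-animal PET acquisition started at injection and ran 2 h (5 min frames, 0.5 mm3 voxels), with a heating pad for body temperature. Region-of-interest analysis gave tissue time-activity curves.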

[2] = system: 9L glioma cells; assay: Uptake mechanism; format: cell-based; details: 30 min incubation
In short: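 The plating, washing, lysis and counting of 9L cells were as in the uptake assay. The radiotracer in PBS was co-incubated with MeAIB, L-Ala, L-Ser, BCH, D-Met or NEM at 0.5, 1 or 5 mM. For sodium dependence, PBS was replaced by Na+-free buffer (143 mM choline chloride, 2.68 mM KCl, 1.47 mM KH2PO4). Incubation was 30 min at 37 °C. Values are normalised to uninhibited uptake in PBS, n = 3.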

[3] = system: 9L xenograft; assay: In vivo biodistribution in Fisher rats with 9L glioma tumors; details: for Tumor uptake: 9L tumor, n = 5; for Tumor uptake / Blood uptake / Bone uptake / Brain uptake / Heart uptake / Kidney uptake / Liver uptake / Lung uptake / Muscle uptake / Pancreas uptake / Skin uptake / Spleen uptake: mean ± SD; for Blood uptake / Bone uptake / Brain uptake / Heart uptake / Kidney uptake / Liver uptake / Lung uptake / Muscle uptake / Pancreas uptake / Skin uptake / Spleen uptake: six rats
[4] = system: 9L glioma cells; assay: In vitro cell uptake studies in 9L cells; format: cell-based; details: time course up to 2 h
In short: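 9L gliosarcoma cells were grown in DMEM with 10% FBS and 1% penicillin/streptomycin at 37 °C, 5% CO2. They were seeded at 2.0 × 10^5 cells/well 24 h ahead and rinsed with warm PBS containing Ca2+/Mg2+. Radiotracer in PBS (~500,000 cpm/mL/well) was applied for 5, 30, 60 or 120 min at 37 °C. Cells were washed in ice-cold Ca/Mg-free PBS, lysed in 1 M NaOH and gamma-counted. Uptake is %ID/100 μg Lowry protein, in triplicate.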

[5] = system: LAT2; details: cited from earlier work
[6] = 30 min after single intravenous injection
[7] = 60 min after single intravenous injection

N[C@@H](Cc1ccc(CC[18F])cc1)C(=O)O [FEP, p-(2-[^18F]fluoroethyl)-L-phenylalanine]
Time for radioactivity in heart and muscle to reach a plateau [1]: 20 min | Inhibition of uptake by BCH ([2]; 5 mM BCH (system L inhibitor), normalized to uptake in PBS): more than 98% | Inhibition of uptake by D-Met ([2]; D-Met (LAT1 specific inhibitor)): very similar effect as BCH | Inhibition of uptake by MeAIB ([2]; MeAIB (system A inhibitor) 0.5 to 5 mM): no inhibition | Sodium dependence of uptake ([2]; Na+ replaced with choline vs PBS): sodium independent | Tumor uptake [3, 6]: 0.82 ± 0.06 % ID/g | Tumor uptake [3, 7]: 0.90 ± 0.20 % ID/g | Tumor to blood ratio ([3]; 30 min after injection): 1.12 | Tumor/Brain ratio ([3]; 30 min after injection): 1.55 | Tumor/Muscle ratio ([3]; 30 min after injection): 1.41 | Blood uptake [3, 6]: 0.73 ± 0.08 % ID/g | Bone uptake [3, 6]: 0.41 ± 0.03 % ID/g | Brain uptake [3, 6]: 0.53 ± 0.03 % ID/g | Heart uptake [3, 6]: 0.70 ± 0.07 % ID/g | Kidney uptake [3, 6]: 0.72 ± 0.05 % ID/g | Liver uptake [3, 6]: 0.71 ± 0.07 % ID/g | Lung uptake [3, 6]: 0.68 ± 0.08 % ID/g | Muscle uptake [3, 6]: 0.58 ± 0.05 % ID/g | Pancreas uptake [3, 6]: 2.66 ± 0.20 % ID/g | Skin uptake [3, 6]: 0.57 ± 0.07 % ID/g | Spleen uptake [3, 6]: 0.75 ± 0.06 % ID/g | Tumor to blood ratio ([3]; 60 min after injection): 1.38 | Tumor/Brain ratio ([3]; 60 min after injection): 1.73 | Tumor/Muscle ratio (tumor to background) ([3]; 60 min after injection): 1.45 | Blood uptake [3, 7]: 0.65 ± 0.05 % ID/g | Bone uptake [3, 7]: 0.41 ± 0.04 % ID/g | Brain uptake [3, 7]: 0.52 ± 0.05 % ID/g | Heart uptake [3, 7]: 0.63 ± 0.05 % ID/g | Kidney uptake [3, 7]: 0.63 ± 0.05 % ID/g | Liver uptake [3, 7]: 0.63 ± 0.05 % ID/g | Lung uptake [3, 7]: 0.61 ± 0.05 % ID/g | Muscle uptake [3, 7]: 0.62 ± 0.05 % ID/g | Pancreas uptake [3, 7]: 2.45 ± 0.27 % ID/g | Skin uptake [3, 7]: 0.60 ± 0.09 % ID/g | Spleen uptake [3, 7]: 0.69 ± 0.05 % ID/g | In vivo metabolic stability (from bone uptake) ([3]; bone uptake not significant at 30 and 60 min): metabolically stable | Maximum uptake relative to FET [4]: about 1.4 fold

N[C@@H](Cc1ccc(OCC[18F])cc1)C(=O)O [FET, O-(2-[^18F]fluoroethyl)-L-tyrosine]
Transport subtype selectivity [5]: selectively transported via LAT2
